Measured values from ChEMBL document CHEMBL4689842, “EUbOPEN Chemogenomics Library wave 1” (2021).

System: U2OS
Experiment: Multiplex assay against U2OS
Type: toxicity, cell-based
Details: human
Method in brief: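 On a CQ1 microscope at 37°C and 5% CO2, live cells were imaged after compound addition. They had been stained at seeding with Hoechst33342, BioTracker Green Microtubule Cytoskeleton Dye, MitoTracker Red and Annexin V Alexa Fluor 680. CellPathfinder machine-learning gating assigned cells to Hoechst high-intensity objects or normal cells, normal cells to healthy, pyknosed or fragmented nuclei, and pyknosed cells to mitotic or apoptotic. Tubulin, mitochondrial-mass and membrane-permeability phenotypes are per cents of healthy-nucleus cells.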

[1] = 12 h, 1 µM, compound concentration 1 uM, replicate 1
[2] = 12 h, 1 µM, compound concentration 1 uM, replicate 2
[3] = 12 h, 10 µM, compound concentration 10 uM, replicate 1
[4] = 12 h, 10 µM, compound concentration 10 uM, replicate 2
[5] = 24 h, 1 µM, compound concentration 1 uM, replicate 1
[6] = 24 h, 1 µM, compound concentration 1 uM, replicate 2
[7] = 24 h, 10 µM, compound concentration 10 uM, replicate 1
[8] = 24 h, 10 µM, compound concentration 10 uM, replicate 2

## CCN1CCN(c2ccc(Nc3cc(N(C)C(=O)Nc4c(Cl)c(OC)cc(OC)c4Cl)ncn3)cc2)CC1 [INFIGRATINIB]
[1]
  Population Apoptotic (%): 33%
  Population Fragmented Nuclei (%): 15%
  Population Healthy Nuclei (%): 60%
  Population Hoechst High Intensity Objects (%): 4%
  Population Membrane Permeable-Phenotype (%): 20%
  Population Mitochondria Different-Phenotype (%): 38%
  Population Mitotic Cells (%): 66%
  Population Normal (%): 95%
  Population Pyknosed Nuclei (%): 24%
  Population Tubulin-Different-Phenotype (%): 71%
  Total Cell Count: 142
[2]
  Population Apoptotic (%): 40%
  Population Fragmented Nuclei (%): 26%
  Population Healthy Nuclei (%): 51%
  Population Hoechst High Intensity Objects (%): 10%
  Population Membrane Permeable-Phenotype (%): 21%
  Population Mitochondria Different-Phenotype (%): 55%
  Population Mitotic Cells (%): 59%
  Population Normal (%): 89%
  Population Pyknosed Nuclei (%): 21%
  Population Tubulin-Different-Phenotype (%): 55%
  Total Cell Count: 127
[3]
  Population Apoptotic (%): 50%
  Population Fragmented Nuclei (%): 4%
  Population Healthy Nuclei (%): 87%
  Population Hoechst High Intensity Objects (%): 6%
  Population Membrane Permeable-Phenotype (%): 11%
  Population Mitochondria Different-Phenotype (%): 17%
  Population Mitotic Cells (%): 50%
  Population Normal (%): 93%
  Population Pyknosed Nuclei (%): 7%
  Population Tubulin-Different-Phenotype (%): 18%
  Total Cell Count: 198
[4]
  Population Apoptotic (%): 16%
  Population Fragmented Nuclei (%): 7%
  Population Hoechst High Intensity Objects (%): 13%
  Population Mitochondria Different-Phenotype (%): 18%
  Population Mitotic Cells (%): 83%
  Population Normal (%): 86%
  Population Pyknosed Nuclei (%): 5%
  Population Tubulin-Different-Phenotype (%): 13%
  Total Cell Count: 86
[5]
  Population Apoptotic (%): 49%
  Population Fragmented Nuclei (%): 16%
  Population Healthy Nuclei (%): 44%
  Population Hoechst High Intensity Objects (%): 8%
  Population Membrane Permeable-Phenotype (%): 30%
  Population Mitochondria Different-Phenotype (%): 63%
  Population Mitotic Cells (%): 50%
  Population Normal (%): 91%
  Population Pyknosed Nuclei (%): 38%
  Population Tubulin-Different-Phenotype (%): 81%
  Total Cell Count: 192
[6]
  Population Apoptotic (%): 70%
  Population Fragmented Nuclei (%): 30%
  Population Healthy Nuclei (%): 39%
  Population Hoechst High Intensity Objects (%): 14%
  Population Membrane Permeable-Phenotype (%): 19%
  Population Mitochondria Different-Phenotype (%): 78%
  Population Mitotic Cells (%): 29%
  Population Normal (%): 85%
  Population Pyknosed Nuclei (%): 30%
  Population Tubulin-Different-Phenotype (%): 70%
  Total Cell Count: 151
[7]
  Population Apoptotic (%): 14%
  Population Fragmented Nuclei (%): 5%
  Population Healthy Nuclei (%): 87%
  Population Hoechst High Intensity Objects (%): 2%
  Population Membrane Permeable-Phenotype (%): 15%
  Population Mitochondria Different-Phenotype (%): 14%
  Population Mitotic Cells (%): 85%
  Population Normal (%): 97%
  Population Pyknosed Nuclei (%): 7%
  Population Tubulin-Different-Phenotype (%): 23%
  Total Cell Count: 199
[8]
  Population Apoptotic (%): 27%
  Population Fragmented Nuclei (%): 10%
  Population Healthy Nuclei (%): 81%
  Population Hoechst High Intensity Objects (%): 9%
  Population Membrane Permeable-Phenotype (%): 17%
  Population Mitochondria Different-Phenotype (%): 20%
  Population Mitotic Cells (%): 72%
  Population Normal (%): 90%
  Population Pyknosed Nuclei (%): 8%
  Population Tubulin-Different-Phenotype (%): 11%
  Total Cell Count: 81
